Reference: ChEMBL document CHEMBL1139509, “Design, synthesis, and antipicornavirus activity of 1-[5-(4-arylphenoxy)alkyl]-3-pyridin-4-ylimidazolidin-2-one derivatives” (J Med Chem, 2005)
pIC50: −log10 of the molar value.

Key:
Enterovirus [1] = experiment: In vitro inhibitory concentration against human enterovirus EV71-2231 strain; type: functional, organism-based, Enterovirus A71
Procedure, shortened: (§1)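 CPE-inhibition (neutralization) assay on RD cells seeded at 3 × 10⁵ cells/mL in DMEM/10% FBS and grown 24-30 h to about 90% confluency. Virus (100 TCID50) was mixed with graded compound concentrations and adsorbed 1 h at 37 °C. Cells were overlaid with DMEM, 5% FBS and 2% DMSO, incubated 64 h at 37 °C, then glutaraldehyde-fixed and crystal violet-stained, with A570 read-out. IC50 is 50% CPE reduction versus virus control. Triplicate, at least twice.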

Enterovirus [2] = experiment: In vitro inhibitory concentration against human enterovirus EV71-4643 strain; type: functional, organism-based, Enterovirus A71; procedure, shortened: as §1
[3] = Cytotoxicity against human rhabdomyosarcoma cells; type: cell-based
Procedure, shortened: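 RD (rhabdomyosarcoma) cells were exposed to test compounds at various concentrations for 96 h at 37 °C. Viable cells were counted by trypan blue staining. CC50 is the concentration that reduces viability to 50% of the untreated control culture. Triplicate, run at least twice.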

Enterovirus [4] = experiment: Ratio of CC50 to that of IC50 against human enterovirus EV71-2231 strain; type: functional, Enterovirus A71
Enterovirus [5] = experiment: Ratio of CC50 to that of IC50 against human enterovirus EV71-4643 strain; type: functional, Enterovirus A71
Coxsackievirus [6] = experiment: Inhibitory concentration against Coxsackievirus A10; type: functional, organism-based, Viruses; procedure, shortened: as §1
Enterovirus [7] = experiment: Inhibitory concentration against human enterovirus EV68; type: functional, organism-based, Viruses
[8] = Inhibitory concentration against Echovirus 9; type: functional, Viruses; procedure, shortened: as §1
[9] = Inhibitory concentration against Echovirus 29; type: functional, Viruses; procedure, shortened: as §1
Coxsackievirus [10] = experiment: Inhibitory concentration against Coxsackievirus A9; type: functional, organism-based, Viruses; procedure, shortened: as §1
Coxsackievirus [11] = experiment: Inhibitory concentration against Coxsackievirus B1; type: functional, organism-based, Viruses; procedure, shortened: as §1
Coxsackievirus [12] = experiment: Inhibitory concentration against Coxsackievirus B2; type: functional, organism-based, Viruses; procedure, shortened: as §1
Coxsackievirus [13] = experiment: Inhibitory concentration against Coxsackievirus B3; type: functional, organism-based, Viruses; procedure, shortened: as §1
Coxsackievirus [14] = experiment: Inhibitory concentration against Coxsackievirus B4; type: functional, organism-based, Viruses; procedure, shortened: as §1
Coxsackievirus [15] = experiment: Inhibitory concentration against Coxsackievirus B5; type: functional, organism-based, Viruses; procedure, shortened: as §1
Coxsackievirus [16] = experiment: Inhibitory concentration against Coxsackievirus B6; type: functional, organism-based, Viruses; procedure, shortened: as §1
Coxsackievirus [17] = experiment: Inhibitory concentration against Coxsackievirus A16; type: functional, organism-based, Viruses; procedure, shortened: as §1
Coxsackievirus [18] = experiment: Inhibitory concentration against Coxsackievirus A24; type: functional, organism-based, Viruses; procedure, shortened: as §1
rhinovirus A2 = experiment: Inhibitory concentration against Human rhinovirus 2; type: functional, organism-based, human rhinovirus type 2; settings: Rhinovirus A; procedure, shortened: as §1
[19] = Inhibitory concentration against Human rhinovirus 14; type: functional, human rhinovirus type 14; procedure, shortened: as §1
Enterovirus [20] = experiment: Inhibitory concentration against human enterovirus EV71 (1743) genotype B; type: functional, organism-based, Viruses; procedure, shortened: as §1
Enterovirus [21] = experiment: Inhibitory concentration against human enterovirus EV71 (2231) genotype C; type: functional, organism-based, Viruses; procedure, shortened: as §1
Enterovirus [22] = experiment: Inhibitory concentration against human enterovirus EV71 (4643) genotype C; type: functional, organism-based, Viruses; procedure, shortened: as §1
Enterovirus [23] = experiment: Inhibitory concentration against human enterovirus EV71 (BrCr) genotype A; type: functional, organism-based, Viruses; procedure, shortened: as §1

## CCCC(CCOc1ccc(-c2ccc(Cl)cc2)cc1)CCN1CCN(c2ccncc2)C1=O (stereo unspecified)
Enterovirus [1]
  pIC50: < 4.60
Enterovirus [2]
  pIC50: 6.02
[3]
  CC50: > 25000 nM

## O=C1N(Cc2cccc(COc3ccc(-c4ccc(Cl)cc4)cc3)c2)CCN1c1ccncc1
Enterovirus [1]
  pIC50: 5.93
Enterovirus [2]
  pIC50: 6.80
[3]
  CC50: > 6250 nM

## O=C1N(Cc2cccc(COc3ccc(-c4ccc(Cl)cc4)cc3)n2)CCN1c1ccncc1
Enterovirus [1]
  pIC50: < 4.60
Enterovirus [2]
  pIC50: < 4.60
[3]
  CC50: > 25000 nM

## O=C1N(CCOCCOc2ccc(-c3ccc(Cl)cc3)cc2)CCN1c1ccncc1
Enterovirus [1]
  pIC50: 5.14
Enterovirus [2]
  pIC50: 6.08
[3]
  CC50: 25000 nM

## O=C1N(CCN(CCOc2ccc(-c3ccc(Cl)cc3)cc2)Cc2ccc(Cl)cc2)CCN1c1ccncc1
Enterovirus [1]
  pIC50: < 4.60
Enterovirus [2]
  pIC50: < 4.60
[3]
  CC50: > 25000 nM

## Cc1ccc(CN(CCOc2ccc(-c3ccc(Cl)cc3)cc2)CCN2CCN(c3ccncc3)C2=O)cc1
Enterovirus [1]
  pIC50: < 4.90
Enterovirus [2]
  pIC50: < 4.90
[3]
  CC50: > 12500 nM

## CC(C)(CCCOc1ccc(-c2ccc(Cl)cc2)cc1)CN1CCN(c2ccncc2)C1=O
Enterovirus [1]
  pIC50: 6.14
Enterovirus [2]
  pIC50: 7.03
[3]
  CC50: 20000 nM

## CC(CCOc1ccc(-c2nnn(C)n2)cc1)CCN1CCN(c2ccncc2)C1=O (stereo unspecified)
Enterovirus [1]
  pIC50: 7.37
Enterovirus [2]
  pIC50: 8.55
Enterovirus [4]
  Selectivity index: >581
Enterovirus [5]
  Selectivity index: >8928
[3]
  CC50: > 25000 nM

## O=C1N(CCC2(CCOc3ccc(-c4ccc(Cl)cc4)cc3)CCCCC2)CCN1c1ccncc1
Enterovirus [1]
  pIC50: < 4.60
Enterovirus [2]
  pIC50: < 4.60
[3]
  CC50: > 25000 nM

## CC(CCCN1CCN(c2ccncc2)C1=O)COc1ccc(-c2ccc(Cl)cc2)cc1 (stereo unspecified)
Enterovirus [1]
  pIC50: 7.24
Enterovirus [2]
  pIC50: 7.82
[3]
  CC50: > 25000 nM

## O=C1N(Cc2ccccc2COc2ccc(-c3ccc(Cl)cc3)cc2)CCN1c1ccncc1
Enterovirus [1]
  pIC50: < 5.90
Enterovirus [2]
  pIC50: < 5.90
[3]
  CC50: > 1250 nM

## CC(C)(CCOc1ccc(-c2ccc(Cl)cc2)cc1)CCN1CCN(c2ccncc2)C1=O
Enterovirus [1]
  pIC50: 6.85
Enterovirus [2]
  pIC50: 7.39
[3]
  CC50: > 25000 nM

## O=C1N(CCC(CCOc2ccc(-c3ccc(Cl)cc3)cc2)C(F)(F)F)CCN1c1ccncc1 (stereo unspecified)
Enterovirus [1]
  pIC50: 5.60
Enterovirus [2]
  pIC50: 6.13
[3]
  CC50: > 12500 nM

## O=C1N(Cc2ccc(COc3ccc(-c4ccc(Cl)cc4)cc3)cc2)CCN1c1ccncc1
Enterovirus [1]
  pIC50: < 5.90
Enterovirus [2]
  pIC50: < 5.90
[3]
  CC50: > 1250 nM

## CC(CCOc1ccc(-c2noc(C(F)(F)F)n2)cc1)CCN1CCN(c2ccncc2)C1=O (stereo unspecified)
Enterovirus [1]
  pIC50: 7.62
Enterovirus [2]
  pIC50: 8.85
Enterovirus [4]
  Selectivity index: >1041
Enterovirus [5]
  Selectivity index: >17857
[3]
  CC50: > 25000 nM

## CC(CCOc1ccc(-c2ccc(Cl)cc2)cc1)CCN1CCN(c2ccncc2)C1=O (stereo unspecified)
Coxsackievirus [6]
  pIC50: 5.77
Enterovirus [7]
  pIC50: 5.57
[8]
  pIC50: 5.58
[9]
  pIC50: 7.40
Coxsackievirus [10]
  pIC50: 7.48
Coxsackievirus [11]
  pIC50: 5.54
Coxsackievirus [12]
  pIC50: < 4.90
Coxsackievirus [13]
  pIC50: < 4.90
Coxsackievirus [14]
  pIC50: 5.91
Coxsackievirus [15]
  pIC50: 5.88
Coxsackievirus [16]
  pIC50: < 4.90
Coxsackievirus [17]
  pIC50: 6.05
Coxsackievirus [18]
  pIC50: 6.60
Rhinovirus A2
  pIC50: < 4.90
[19]
  pIC50: 5.10
Enterovirus [1]
  pIC50: 7.42
Enterovirus [2]
  pIC50: 8.03
Enterovirus [20]
  pIC50: 7.80
Enterovirus [21]
  pIC50: 7.42
Enterovirus [22]
  pIC50: 8.03
Enterovirus [23]
  pIC50: 7.16
Enterovirus [4]
  Selectivity index: >657
Enterovirus [5]
  Selectivity index: >2688
[3]
  CC50: > 25000 nM

## CCCc1nc(-c2ccc(OCCC(C)CCN3CCN(c4ccncc4)C3=O)cc2)no1 (stereo unspecified)
Enterovirus [1]
  pIC50: 7.26
Enterovirus [2]
  pIC50: 7.72
Enterovirus [4]
  Selectivity index: >227
Enterovirus [5]
  Selectivity index: >657
[3]
  CC50: > 12500 nM

## CC(CCCCOc1ccc(-c2ccc(Cl)cc2)cc1)N1CCN(c2ccncc2)C1=O (stereo unspecified)
Enterovirus [1]
  pIC50: 6.64
Enterovirus [2]
  pIC50: 7.44
[3]
  CC50: 12500 nM

## CN(CCOc1ccc(-c2ccc(Cl)cc2)cc1)CCN1CCN(c2ccncc2)C1=O
Enterovirus [1]
  pIC50: 5.93
Enterovirus [2]
  pIC50: 6.40
[3]
  CC50: 25000 nM

## O=C1N(CCC(CCOc2ccc(-c3ccc(Cl)cc3)cc2)Cc2ccccc2)CCN1c1ccncc1 (stereo unspecified)
Enterovirus [1]
  pIC50: < 5.00
Enterovirus [2]
  pIC50: < 5.00
[3]
  CC50: > 10000 nM

## CC(C)(CCCN1CCN(c2ccncc2)C1=O)COc1ccc(-c2ccc(Cl)cc2)cc1
Enterovirus [1]
  pIC50: < 4.60
Enterovirus [2]
  pIC50: 6.89
[3]
  CC50: > 25000 nM

## O=C1N(CCC(CCOc2ccc(-c3ccc(Cl)cc3)cc2)c2ccccc2)CCN1c1ccncc1 (stereo unspecified)
Enterovirus [1]
  pIC50: < 4.60
Enterovirus [2]
  pIC50: < 4.60
[3]
  CC50: > 25000 nM

## CCC(CCOc1ccc(-c2ccc(Cl)cc2)cc1)CCN1CCN(c2ccncc2)C1=O (stereo unspecified)
Enterovirus [1]
  pIC50: 6.22
Enterovirus [2]
  pIC50: 6.77
[3]
  CC50: > 25000 nM

## Cc1cc(COc2ccc(-c3ccc(Cl)cc3)cc2)cc(CN2CCN(c3ccncc3)C2=O)c1
Enterovirus [1]
  pIC50: < 4.60
Enterovirus [2]
  pIC50: 4.64
[3]
  CC50: > 25000 nM

## O=C1N(CCN(CCOc2ccc(-c3ccc(Cl)cc3)cc2)Cc2ccccc2)CCN1c1ccncc1
Enterovirus [1]
  pIC50: < 5.30
Enterovirus [2]
  pIC50: < 5.30
[3]
  CC50: > 5000 nM

## CC(C)C(CCOc1ccc(-c2ccc(Cl)cc2)cc1)CCN1CCN(c2ccncc2)C1=O (stereo unspecified)
Enterovirus [1]
  pIC50: < 4.60
Enterovirus [2]
  pIC50: 5.68
[3]
  CC50: > 25000 nM

## CC(CCCCN1CCN(c2ccncc2)C1=O)Oc1ccc(-c2ccc(Cl)cc2)cc1 (stereo unspecified)
Enterovirus [1]
  pIC50: 6.22
Enterovirus [2]
  pIC50: 7.28
[3]
  CC50: > 12500 nM

## Cc1nc(-c2ccc(OCCC(C)CCN3CCN(c4ccncc4)C3=O)cc2)no1 (stereo unspecified)
Enterovirus [1]
  pIC50: 8.00
Enterovirus [2]
  pIC50: 9.05
Enterovirus [4]
  Selectivity index: >625
Enterovirus [5]
  Selectivity index: >6944
[3]
  CC50: > 6250 nM

## CC(CCCOc1ccc(-c2ccc(Cl)cc2)cc1)CN1CCN(c2ccncc2)C1=O (stereo unspecified)
Enterovirus [1]
  pIC50: 7.70
Enterovirus [2]
  pIC50: 8.30
[3]
  CC50: > 25000 nM
